S1P2 blocker: blocks the human S1P2 receptor. O95136. cell-based S1P2 antagonist assay, inhibition at 5 uM. inhibition, % at 5 µM. 97,000 tested, 0.21% active; in the data active means inhibition above about 45%;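 further: CRE beta-lactamase reporter cells expressing human S1P2 stimulated with S1P; 0% = agonist at EC80 alone and 100% = agonist plus reference antagonist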
Target sequence (O95136 whole entry, looked up): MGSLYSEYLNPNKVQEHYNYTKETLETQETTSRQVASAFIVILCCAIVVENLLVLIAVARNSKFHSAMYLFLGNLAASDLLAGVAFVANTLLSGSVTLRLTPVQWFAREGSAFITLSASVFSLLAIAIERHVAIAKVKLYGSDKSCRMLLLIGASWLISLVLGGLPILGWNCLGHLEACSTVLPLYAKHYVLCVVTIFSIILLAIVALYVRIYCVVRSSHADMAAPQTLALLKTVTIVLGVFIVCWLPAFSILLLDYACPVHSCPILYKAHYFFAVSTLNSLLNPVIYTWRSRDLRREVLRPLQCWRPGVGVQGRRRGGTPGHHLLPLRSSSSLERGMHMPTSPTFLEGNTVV
GALR2 blocker: antagonists of human galanin receptor 2 (GALR2). GALR2-expressing cells, antagonist mode. AID 828. 140,000 tested, 0.39% active. inhibition, % at 4 µM; in the data active means inhibition above about 27%;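 further: cells stimulated with galanin 1-16 at roughly its EC80; 0% = agonist challenge control and 100% = basal control without agonist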
S1P2 agonist: agonists of human S1P2 receptor | O95136 | S1P2-expressing cell line, agonist reporter read-out | activation, % at 4.5 µM | 97,000 tested, 0.46% active | AID 729; in the data active means activation above about 16%;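 further: 0% = vehicle low control and 100% = maximal reference agonist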
EphB4 antag: blocks human EphB4 binding to ephrin-B2. EphB4 LBD / TNYL-RAW-Alexa532 peptide, fluorescence polarization. inhibition, % at 7 µM. 97,000 tested, 0.15% active;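 active means inhibition above the screen-wide mean inhibition plus 3 SD, cut at about 15% in these data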;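 further: 0% = DMSO wells and 100% = excess unlabeled TNYL-RAW peptide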
GALR2 agonist: agonists of human galanin receptor 2 (GALR2). AID 803. 140,000 tested, 0.48% active. O43603. GALR2-expressing cells, agonist activation read-out. activation, % (no concentration beside the values); in the data active means activation above about 5%, passing the limit was not always enough;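 further: 0% = vehicle buffer wells and 100% = reference agonist at full effect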
HIV Rev-RRE inh: disrupts HIV-1 Rev binding to RRE RNA | P05866 | Rev peptide-RRE RNA binding, FRET | inhibition, % at 8 µM | 97,000 tested, 0.79% active | AID 704;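 active means inhibition above the screen-wide mean plus 3 SD, cut at about 35% in these data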;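 further: 0% = median DMSO wells and 100% = median Neomycin B control wells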
Target sequence (P05866 whole entry, looked up): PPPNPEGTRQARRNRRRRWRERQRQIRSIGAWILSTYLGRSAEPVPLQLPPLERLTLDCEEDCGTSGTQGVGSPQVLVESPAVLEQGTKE
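Test system: labelled RRE RNA duplex and labelled Rev peptide. Times: 5 min compound–RNA preincubation, then 15 min with peptide, 25 °C. Doses: single-dose 8 µM. Measured by: FRET, excitation 480 nm, emission 540 nm donor and 671 nm acceptor. Measure: % inhibition of FRET ratio versus controls.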
Active calls of the source: *; · = not tested or not shown; [ ] = another dose, or the depositor's remark. Compounds with a hit are over-represented: about 1.8% of the library has one in this group of screens.

SMILES | S1P2 blocker | GALR2 blocker | S1P2 agonist | EphB4 antag | GALR2 agonist | HIV Rev-RRE inh
O=c1cc(O)c2c(=O)n(-c3ccccc3)c3ccccc3c2o1 | 8 | 0 | -2 | -3 | -3 | 45*
CCSC1=N/C(=C\c2ccc(C(=O)O)cc2)C(=O)S1 | 12 | 2 | -2 | -2 | 1 | 6
CC(C)NC(=O)c1sc2nc(-c3cccs3)cc(-c3cccs3)c2c1N | -3 | -18 | -4 | 4 | 0 | 11
Cc1cc(NC(=O)CCc2ccccc2)c([N+](=O)[O-])cc1C | · | -1 | · | · | 1 | ·
COc1ccc(C(C)=O)cc1CSc1nc2ccccc2c(=O)n1-c1ccccc1 | · | -13 | · | · | 5.0* | ·
C=CCSc1nncn1/N=C/c1ccc(OC)cc1 | 11 | -2 | -9 | -1 | -1 | 0
O=C1CCNc2cc3ccccc3cc21 | -14 | 8 | -4 | -3 | 0 | 44*
Brc1ccc2[nH]c3nc(SCCN4CCOCC4)nnc3c2c1 | -23 | 5 | 16* | 0 | 0 | -1
COC(=O)c1ccc(COc2ccc3c(C)c(C)c(=O)oc3c2C)o1 | -5 | -1 | -6 | 22* | -1 | 7
CCOC(=O)Cc1csc(NC(=O)c2csc(C)c2)n1 | 5 | 15 | 0 | 5 | -2 | 0
COCCn1c(C)cc(/C=C2/NC(=O)N(c3ccc(Cl)cc3)C2=O)c1C | · | -8 | · | · | 7.1* | ·
COCCCNC(=O)c1cccn2c(=O)c3cc4ccccc4cc3nc12 | 16 | 17 | -10 | 0 | -1 | 80*[fluorescence artefact?]
O=[N+]([O-])c1cccc(/C=C/c2nc(C=Nc3ccccc3)c(O)o2)c1 | -15 | -17 | -3 | 3 | 1 | 41*
COc1cc(C(=O)NCc2ccccc2)cc(Br)c1OC | · | 5 | · | · | 0 | ·
COc1ccccc1-c1nnc2sc(-c3ccc(N(C)C)cc3)nn12 | · | 29* | · | · | 3 | ·
Cc1ccc(NC(=O)ON=C2CCCC2)cc1 | · | -5 | · | · | -1 | ·
CC1=Nc2ccccc2/C1=C\c1nc(-c2ccc(C(F)(F)F)cc2)oc1O | 33 | 10 | -11 | 25* | -2 | 126*[fluorescence artefact?]
CCOC(=O)Cc1csc(/N=C/c2c(O)n(-c3ccccc3C(F)(F)F)c(=O)c3ccccc23)n1 | · | 11 | · | · | 0 | ·
C/C(=N\NC(=O)CSc1nc2ccccc2s1)c1ccco1 | · | -3 | · | · | 0 | ·
CCn1c2ccc(Cl)cc2c2nc3ccccc3nc21 | -39 | 5 | 43* | 5 | 0 | 9
CCOC(=O)c1nn(-c2ccccc2)c(C#N)c1NC(=O)c1nn(CC)cc1Br | -22 | 1 | 24* | 3 | -2 | 2
CCN(CC)S(=O)(=O)c1ccc(NC(=O)COC(=O)CNS(=O)(=O)/C=C/c2ccccc2)cc1 | · | -7 | · | · | -1 | ·
COc1ccccc1NC(=O)c1ccc(NC(=O)CSc2ncn[nH]2)cc1 | · | 13 | · | · | -1 | ·
CCn1c2ccccc2c2nc3cc(S(=O)(=O)N4CCOCC4)ccc3nc21 | -32 | -19 | 31* | 1 | 2 | 9
Cc1cccc(-n2nc3c([n+]2[O-])CCc2nonc2-3)c1C | · | 5 | · | · | 0 | ·
SMILES | S1P2 blocker | GALR2 blocker | S1P2 agonist | EphB4 antag | GALR2 agonist | HIV Rev-RRE inh
CCn1nc(-c2ccccc2)c2nc3ccccc3nc21 | 12 | 20 | -11 | -11 | -1 | 90*[fluorescence artefact?]
COc1ccc(C2C=C(c3cccs3)Nc3nc(CCCO)nn32)cc1 (centres undefined) | 37 | 30* | -14 | 0 | -2 | 129*[fluorescence artefact?]
O=C1NC(=S)S/C1=C/c1ccc(N2CCOCC2)o1 | · | 6 | · | · | 0 | ·
O=C(Cn1cnc2ccccc21)N/N=C/C(Br)=C/c1ccccc1 | · | 6 | · | · | 0 | ·
COc1cccc(/C=C/C(=O)OCC(=O)NCC2CCCO2)c1OC (centres undefined) | · | 1 | · | · | -2 | ·
Cc1cc(C(=O)CN2C(=O)NC(c3ccccc3)(c3ccccc3)C2=O)c(C)n1Cc1ccccc1 | -2 | -4 | -7 | 20* | -4 | 9
CC1(C)CSC(=NCc2ccccc2)N1C(=O)c1cccc([N+](=O)[O-])c1 | · | 4 | · | · | -1 | ·
O=C(CN1CCCCC1)Nc1cccc(Cl)c1Cl | -24 | -7 | -1 | -11 | 2 | 6
CC(C)CC(=O)NC(=S)NCCc1ccccc1 | -10 | -5 | -1 | 16* | 0 | -3
CCc1ccc(/C=C/C(=O)c2cc(Br)ccc(=O)c2O)cc1 | -24 | 4 | -3 | 3 | -1 | 29
CCN1CCN(CCNC(=O)C2CCCN(Cc3nc(-c4cccc(Cl)c4)oc3C)C2)CC1 (centres undefined) | 19 | -2 | -3 | 1 | -3 | 0
O=C(/C=C/c1cnc2ccccc2n1)NC12CC3CC(CC(C3)C1)C2 | · | 7 | · | · | -2 | ·
O=c1c(/C=C(\O)c2ccccc2)nc2ccccc2n1-c1ccccc1 | 25 | 3 | -2 | -4 | 0 | 98*[fluorescence artefact?]
Cc1cc(C(F)(F)F)c2c(N)c(C(=O)Nc3cc(C)on3)sc2n1 | 13 | 11 | -9 | -2 | -2 | 7
COc1ccc(NC(=O)c2cc(S(=O)(=O)N(Cc3ccccc3)c3ccccc3)ccc2Cl)cn1 | · | 3 | · | · | 0 | ·
Cc1nc2ccccc2cc1OCc1ccc(Cl)cc1 | 70* | 20 | -3 | 0 | 0 | 15
CCN(CC)c1ccc2cc(-c3nnc(-c4ccccc4)o3)c(=O)oc2c1 | -10 | 1 | -2 | 0 | 1 | 141*[fluorescence artefact?]
O=C(Nc1ccc(F)cc1)N(Cc1ccco1)Cc1cc2cc3c(cc2[nH]c1=O)OCO3 | -20 | 1 | 0 | 2 | -2 | 37*
COc1cccc(Nc2nc3ccccc3nc2-n2nc(C)cc2C)c1 | -48 | -1 | 38* | 1 | 23* | 23
Cc1nn(C)c(C)c1CN(C)S(=O)(=O)c1ccc2ccccc2c1 | 50* | 17 | -2 | 4 | -2 | 5
Fc1ccc(NC(=S)NCc2cccs2)cc1 | · | 9 | · | · | -1 | ·
CCOC(=O)c1sc2nc(CN3CCN(c4cccc(C(F)(F)F)c4)CC3)[nH]c(=O)c2c1C | · | -14 | · | · | 1 | ·
O=C(NNc1c(Cl)cc(Cl)cc1Cl)C1CCC1 | · | -12 | · | · | -1 | ·
C(=N\Nc1nc(Nc2ccccc2)nc(N2CCOCC2)n1)/c1c[nH]c2ccccc12 | 47* | 13 | -8 | 3 | -2 | -5
Cc1nc2ccccc2cc1OCc1ccccc1 | 31 | 24 | -2 | -7 | -1 | 7
CCn1cc(C(=O)NCc2ccc(C)o2)c2cc(OC)c(OC)cc2c1=O | -22 | -9 | 17* | -11 | 0 | 2
O=C(CN(Cc1ccco1)C(=O)c1ccccc1)Nc1ccc(Cl)c(Cl)c1 | 1 | -4 | -7 | -9 | -2 | 8
CCOc1ccc(/C=N/N2C(=O)C(CC(=O)Nc3ccc(F)cc3F)SC2=NC)cc1OC (centres undefined) | · | 6 | · | · | 6.0* | ·
